# From ChEMBL document CHEMBL4402601, “Discovery of a Silicon-Containing Pan-Genotype Hepatitis C Virus NS5A Inhibitor” (J Med Chem, 2020)
# How the values were obtained:
# [1] = Metabolic stability in human liver microsomes assessed as compound remaining at 1 uM incubated for 60 mins by UPLC-MS/MS analysis; assay type: ADME, Microsome; conditions: read-out: Stability
# Summary of the method: (§1)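 Pooled mouse, rat or human liver microsomes (0.5 mg/mL) with 1 μM compound, 1 mM NADPH, 5 mM MgCl₂ and 100 mM potassium phosphate pH 7.4. Pre-incubated 5 min at 37 °C, started with NADPH, then run 60 min at 37 °C. Quenched with ice-cold acetonitrile containing internal standard; parent remaining measured by UPLC-MS/MS.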
# [2] = Toxicity in mouse assessed as effect on hematological parameters at 300 mg/kg, po administered for 14 days and measured on day 14; assay type: organism-based; conditions: in vivo, 336 h
# Summary of the method: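 Mice randomised after acclimation into two groups of 5 males and 5 females. Compound at 300 mg/kg or vehicle alone given once daily by oral gavage for 14 days. Clinical signs observed daily. Body weight and food intake recorded on day 1, then twice weekly. Animals killed after the 14th dose.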
# [3] = Ratio of drug distribution in mouse liver to drug distribution in mouse plasma measured after 0.5 hrs by UPLC-MS/MS analysis; assay type: ADME, cell-free
# Summary of the method: (§2)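 Oral dosing in mice and rats; compound measured in plasma and liver by UPLC-MS/MS at each time point, n = 3 (mean ± SD). LPR is mean liver concentration divided by mean plasma concentration.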
# [4] = AUC (0 to infinity) in dog at 5 mg/kg, po by UPLC-MS/MS analysis; assay type: ADME, organism-based, Canis lupus familiaris; design: dose 5 mg/kg, route oral, time infinity; conditions: in vivo
# [5] = Half life in mouse at 10 mg/kg, po by UPLC-MS/MS analysis; assay type: ADME, organism-based; conditions: in vivo
# Summary of the method: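 Overnight-fasted mice given a single 10 mg/kg oral dose in 2:2:96 (v/v) alcohol : Tween 80 : glucose injection. Plasma levels by UPLC-MS/MS. Bioavailability derived against a 2 mg/kg iv arm using the same formulation diluted 2.5 times with 10% glucose injection.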
# [6] = Half life in mouse at 2 mg/kg, iv by UPLC-MS/MS analysis; assay type: ADME, organism-based; conditions: in vivo
# Summary of the method: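 Overnight-fasted mice dosed iv once at 2 mg/kg. Vehicle was 2:2:96 (v/v) alcohol : Tween 80 : glucose injection diluted 2.5 times with 10% glucose injection. Plasma concentration measured by UPLC-MS/MS.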
# [7] = Metabolic stability in mouse liver microsomes assessed as compound remaining at 1 uM incubated for 60 mins by UPLC-MS/MS analysis; assay type: ADME, Microsome; conditions: read-out: Stability; summary of the method: as §1
# Hepatitis C virus [8] = test: Resistance index, ratio of EC50 for Hepatitis C virus subtype 1a H77 subgenomic replicon expressing NS5A Y93N mutant infected in human HuH7 cells to EC50 for Hepatitis C virus subtype 1a H77 subgenomic replicon expressing NS5A infected in human HuH7 cells; assay type: functional, Hepacivirus hominis
# [9] = Ratio of drug distribution in rat liver to drug distribution in rat plasma measured after 3 hrs by UPLC-MS/MS analysis; assay type: ADME, cell-free; summary of the method: as §2
# Hepatitis C virus [10] = test: Resistance index, ratio of EC50 for Hepatitis C virus subtype 1a H77 subgenomic replicon expressing NS5A Y93C mutant infected in human HuH7 cells to EC50 for Hepatitis C virus subtype 1a H77 subgenomic replicon expressing NS5A infected in human HuH7 cells; assay type: functional, Hepacivirus hominis
# [11] = Drug distribution in mouse plasma at 10 mg/kg, po incubated for 24 hrs by UPLC-MS/MS analysis; assay type: ADME, organism-based; summary of the method: as §2
# [12] = Tmax in mouse at 10 mg/kg, po by UPLC-MS/MS analysis; assay type: ADME, organism-based; conditions: in vivo
# Summary of the method: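 Mice fasted overnight, given a single 10 mg/kg oral dose in 2:2:96 (v/v) alcohol:Tween 80:glucose injection. Plasma concentrations measured by UPLC-MS/MS.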
# Hepatitis C virus [13] = test: Resistance index, ratio of EC50 for Hepatitis C virus subtype 1a H77 subgenomic replicon expressing NS5A Y93H mutant infected in human HuH7 cells to EC50 for Hepatitis C virus subtype 1a H77 subgenomic replicon expressing NS5A infected in human HuH7 cells; assay type: functional, Hepacivirus hominis
# [14] = Ratio of drug distribution in rat liver to drug distribution in rat plasma measured after 8 hrs by UPLC-MS/MS analysis; assay type: ADME, cell-free; summary of the method: as §2
# Hepatitis C virus [15] = test: Antiviral activity against Hepatitis C virus subtype 1a H77 subgenomic replicon expressing NS5A Q30K mutant infected in human HuH7 cells assessed as reduction in viral replication incubated for 3 days by luciferase reporter gene assay; assay type: functional, organism-based, Hepacivirus hominis; conditions: subtype 1a H77, Huh-7, 72 h
# Summary of the method: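 NS5A resistance-associated variants introduced into GT1a-H77 or GT1b-Con1 replicons. In transient assays, each variant replicon was electroporated into a Huh-7-derived cell line. Inhibition measured as drop in luciferase signal. Percent inhibition computed per concentration; EC50 from 4-parameter logistic nonlinear fit. Fold resistance is variant EC50 relative to the matching reference replicon.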
compound,measurement,setting,value
COC(=O)N[C@H](C(=O)N1CCC[C@H]1C(=O)Nc1ccc([C@@H]2CC[C@@H](c3ccc(NC(=O)[C@@H]4CCCN4C(=O)[C@@H](NC(=O)OC)[C@@H](C)OC)cc3)N2c2cc(F)c(N3CC[Si](C)(C)CC3)c(F)c2)cc1)[C@@H](C)OC,"remaining at 1 h, 1 µM",[1],80.9%
same,Activity,[2],Non-Toxic
same,Kp at 0.5 h,[3],8.8
same,AUC,[4],10.1 µg·h/mL
same,half-life,[5],8 h
same,half-life,[6],12.2 h
same,"remaining at 1 h, 1 µM",[7],60.4%
same,Ratio EC50,Hepatitis C virus [8],>203
same,Kp at 3 h,[9],5.2
same,Ratio EC50,Hepatitis C virus [10],>203
same,concentration at 24 h,[11],0.0586 µg/mL
same,Tmax,[12],7.3 h
same,Ratio EC50,Hepatitis C virus [13],>833
same,Kp at 8 h,[14],10.7
same,EC50,Hepatitis C virus [15],0.0375 nM
